Reference: ChEMBL document CHEMBL4196009, “Novel vitexin-inspired scaffold against leukemia” (Eur J Med Chem, 2018)
Activity calls are given as the source filed them. The rule behind the calls is not given here.

Key:
KOPN-8 [1] = assay: Antiproliferative activity against human KOPN8 cells after 72 hrs by CelTiter-Glo assay; format: functional, cell-based; conditions: KOPN-8, 72 h
SEM cells = assay: Antiproliferative activity against human SEM cells after 72 hrs by CelTiter-Glo assay; format: functional, cell-based
SUP-B15 = assay: Antiproliferative activity against human SUP-B15 cells after 72 hrs by CelTiter-Glo assay; format: functional, cell-based; conditions: SUP-B15, 72 h
UoC-B1 = assay: Antiproliferative activity against human UOCB1 cells after 72 hrs by CelTiter-Glo assay; format: functional, cell-based; conditions: UoC-B1, 72 h
HepG2 = assay: Antiproliferative activity against human HepG2 cells after 72 hrs by CelTiter-Glo assay; format: functional, cell-based; conditions: HepG2, 72 h
BJ = assay: Antiproliferative activity against human BJ cells after 72 hrs by CelTiter-Glo assay; format: cell-based
MDA-MB-231 [2] = assay: Cell cycle arrest in human MDA-MB-231 cells assessed as accumulation at G0/G1 phase at 5 uM after 24 hrs by propidium iodide staining-based flow cytometry (reference value: 70.47%); format: functional
MDA-MB-231 [3] = assay: Cell cycle arrest in human MDA-MB-231 cells assessed as accumulation at G2/M phase at 5 uM after 24 hrs by propidium iodide staining-based flow cytometry (reference value: 9.38%); format: functional
MDA-MB-231 [4] = assay: Cell cycle arrest in human MDA-MB-231 cells assessed as accumulation at S phase at 5 uM after 24 hrs by propidium iodide staining-based flow cytometry (reference value: 20.15%); format: functional
KOPN-8 [5] = assay: Induction of apoptosis in human KOPN8 cells assessed as upregulation of cleaved PARP level at 0.5 uM after 3 to 24 hrs by Western blot analysis; format: functional, cell-based
Summary of the method: (§1)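 KOPN-8 cells were exposed to compound for 3 h and 24 h, with or without N-acetylcysteine added to a parallel set as antioxidant. Lysates were analysed by Western blot for cleaved PARP, Mcl-1, Ser-2-phosphorylated RNAPII CTD, cMyc, total Rb and pRb. Signals were compared against controls for dose-dependent change.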

KOPN-8 [6] = assay: Induction of apoptosis in human KOPN8 cells assessed as upregulation of cleaved PARP level at 0.5 uM pre-treated with NAC for 1 hr and measured after 3 to 24 hrs by Western blot analysis; format: functional, cell-based; summary of the method: as §1
KOPN-8 [7] = assay: Induction of apoptosis in human KOPN8 cells assessed as effect on Mcl-1 level at 0.5 uM after 3 hrs by Western blot analysis relative to control; format: functional
Homo sapiens [8] = species on record: Homo sapiens; assay: Inhibition of RNA polymerase 2 C-terminal domain phosphorylation at Ser2 residue in human KOPN8 cells at 0.5 uM after 3 hrs by Western blot analysis relative to control; format: cell-based; summary of the method: as §1
Homo sapiens [9] = species on record: Homo sapiens; assay: Inhibition of RNA polymerase 2 C-terminal domain phosphorylation at Ser2 residue in human KOPN8 cells at 0.5 uM after 24 hrs by Western blot analysis; format: cell-based; summary of the method: as §1
KOPN-8 [10] = assay: Effect on c-Myc expression in human KOPN8 cells at 0.5 uM after 3 hrs by Western blot analysis relative to control; format: functional
[11] = target: T1, Retinoblastoma-associated protein (Homo sapiens) (UniProt P06400); assay: Inhibition of Rb phosphorylation in human KOPN8 cells assessed as ratio of phosphorylated Rb to total Rb levels at 0.5 uM after 3 hrs by Western blot analysis relative to control; format: cell-based
T1 sequence (whole entry): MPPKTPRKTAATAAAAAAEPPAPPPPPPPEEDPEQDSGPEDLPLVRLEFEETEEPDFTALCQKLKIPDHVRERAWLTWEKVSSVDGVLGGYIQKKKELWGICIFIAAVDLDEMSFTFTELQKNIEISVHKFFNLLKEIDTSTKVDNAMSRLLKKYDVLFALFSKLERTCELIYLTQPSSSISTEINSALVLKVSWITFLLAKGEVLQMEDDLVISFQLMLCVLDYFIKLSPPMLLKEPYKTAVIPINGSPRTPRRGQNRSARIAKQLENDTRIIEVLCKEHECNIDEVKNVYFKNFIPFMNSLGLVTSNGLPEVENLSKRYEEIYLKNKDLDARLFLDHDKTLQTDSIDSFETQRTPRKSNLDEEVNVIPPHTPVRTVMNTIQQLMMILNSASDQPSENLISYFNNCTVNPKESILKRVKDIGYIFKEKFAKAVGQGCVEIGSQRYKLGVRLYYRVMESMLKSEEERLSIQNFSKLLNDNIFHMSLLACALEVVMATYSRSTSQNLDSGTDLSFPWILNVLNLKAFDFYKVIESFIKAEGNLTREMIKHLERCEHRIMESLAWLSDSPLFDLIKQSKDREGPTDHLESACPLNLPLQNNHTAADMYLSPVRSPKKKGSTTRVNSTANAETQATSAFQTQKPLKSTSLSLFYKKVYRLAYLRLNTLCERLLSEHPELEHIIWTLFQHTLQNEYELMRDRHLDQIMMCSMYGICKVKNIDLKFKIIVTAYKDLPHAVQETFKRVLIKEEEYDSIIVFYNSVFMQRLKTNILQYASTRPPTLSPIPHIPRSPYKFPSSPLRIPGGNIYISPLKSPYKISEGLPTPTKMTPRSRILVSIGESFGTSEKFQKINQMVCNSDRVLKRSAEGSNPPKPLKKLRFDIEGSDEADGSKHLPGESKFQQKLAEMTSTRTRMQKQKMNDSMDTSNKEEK
Summary of the method: (§2)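 KOPN-8 pre-B ALL cells were treated for 3 h and 24 h, with or without N-acetyl cysteine added to a parallel set of cells as an antioxidant/ROS quencher. Lysates were analysed by Western blot for phosphorylated Rb and total Rb. The same blots also probed PARP cleavage, Mcl-1, Ser-2-phosphorylated RNAPII CTD and cMyc.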

KOPN-8 [12] = assay: Induction of apoptosis in human KOPN8 cells assessed as effect on Mcl-1 level at 0.5 uM pre-treated with NAC for 1 hr and measured after 3 hrs by Western blot analysis relative to control; format: functional
KOPN-8 [13] = assay: Induction of apoptosis in human KOPN8 cells assessed as effect on Mcl-1 level at 0.5 uM after 24 hrs by Western blot analysis relative to control; format: functional
KOPN-8 [14] = assay: Induction of apoptosis in human KOPN8 cells assessed as effect on Mcl-1 level at 0.5 uM pre-treated with NAC for 1 hr and measured after 24 hrs by Western blot analysis relative to control; format: functional
Homo sapiens [15] = species on record: Homo sapiens; assay: Inhibition of RNA polymerase 2 C-terminal domain phosphorylation at Ser2 residue in human KOPN8 cells at 0.5 uM pre-treated with NAC for 1 hr and measured after 3 hrs by Western blot analysis relative to control; format: cell-based; summary of the method: as §1
Homo sapiens [16] = species on record: Homo sapiens; assay: Inhibition of RNA polymerase 2 C-terminal domain phosphorylation at Ser2 residue in human KOPN8 cells at 0.5 uM pre-treated with NAC for 1 hr and measured after 24 hrs by Western blot analysis relative to control; format: cell-based; summary of the method: as §1
KOPN-8 [17] = assay: Effect on c-Myc expression in human KOPN8 cells at 0.5 uM pre-treated with NAC for 1 hr and measured after 3 hrs by Western blot analysis relative to control; format: functional
KOPN-8 [18] = assay: Effect on c-Myc expression in human KOPN8 cells at 0.5 uM after 24 hrs by Western blot analysis relative to control; format: functional
KOPN-8 [19] = assay: Effect on c-Myc expression in human KOPN8 cells at 0.5 uM pre-treated with NAC for 1 hr and measured after 24 hrs by Western blot analysis relative to control; format: functional
[20] = target: T1, Retinoblastoma-associated protein (Homo sapiens); assay: Inhibition of Rb phosphorylation in human KOPN8 cells assessed as ratio of phosphorylated Rb to total Rb levels at 0.5 uM pre-treated with NAC for 1 hr and measured after 3 hrs by Western blot analysis relative to control; format: cell-based; summary of the method: as §2
[21] = target: T1, Retinoblastoma-associated protein (Homo sapiens); assay: Inhibition of Rb phosphorylation in human KOPN8 cells assessed as ratio of phosphorylated Rb to total Rb levels at 0.5 uM after 24 hrs by Western blot analysis relative to control; format: cell-based; summary of the method: as §1
[22] = target: T1, Retinoblastoma-associated protein (Homo sapiens); assay: Inhibition of Rb phosphorylation in human KOPN8 cells assessed as ratio of phosphorylated Rb to total Rb levels at 0.5 uM pre-treated with NAC for 1 hr and measured after 24 hrs by Western blot analysis relative to control; format: cell-based; summary of the method: as §2

CN1CC[C@H](c2c(O)cc(O)c3c(=O)cc(-c4ccccc4Cl)oc23)[C@H](O)C1 [ALVOCIDIB]
EC50 (KOPN-8 [1]): 193 nM
EC50 (SEM cells): 204 nM
EC50 (SUP-B15): > 86200 nM
EC50 (UoC-B1): 208 nM
EC50 (HepG2): 146 nM
EC50 (BJ): > 86200 nM
Activity (MDA-MB-231 [2]): 66.03%
Activity (MDA-MB-231 [3]): 16.47%
Activity (MDA-MB-231 [4]): 17.5%
Activity (KOPN-8 [5]): Active
Activity (KOPN-8 [6]): Active
fold change (FC) (KOPN-8 [7]): 0.2
fold change (FC) (Homo sapiens [8]): 0.4
fold change (FC) (Homo sapiens [9]): 0
fold change (FC) (KOPN-8 [10]): 0.2
fold change (FC) [11]: 0.9
fold change (FC) (KOPN-8 [12]): 0.2
fold change (FC) (KOPN-8 [13]): 0
fold change (FC) (KOPN-8 [14]): 0
fold change (FC) (Homo sapiens [15]): 0.6
fold change (FC) (Homo sapiens [16]): 0
fold change (FC) (KOPN-8 [17]): 0.2
fold change (FC) (KOPN-8 [18]): 0
fold change (FC) (KOPN-8 [19]): 0
fold change (FC) [20]: 1.1
fold change (FC) [21]: 1
fold change (FC) [22]: 1.1
